Article PMC3929337 (Biochemistry, 2014)

How the values were obtained:
[1] = test system: Notch 1 receptor (NΔE) proteolysis, NICD; test: Cell-based Notch proteolytic processing assay; design: species or system human; settings: H4-APP751/NΔE cells, 24 h; lowest concentration tested
Method in brief: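 H4 human neuroglioma cells stably overexpressing human APP751 were transfected with Myc-tagged NΔE Notch and treated for a further 24 h with serially diluted test compound, DMSO vehicle, or a dipeptidic γ-secretase inhibitor as positive control. Concentrations ranged up to 30 μM. Cells were harvested 48 h post-transfection. Lysates were Western blotted with anti-Myc for NΔE/NICD, an APP C-terminal antibody for holo-APP, C99 and C83, and anti-β-actin as loading control.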

[2] = test system: Aβ peptide variants in PS1 mutant-expressing cell lines; settings: cited from earlier work

SMILES: C[C@H](NC(=O)Cc1cc(F)cc(F)c1)C(=O)NC(C(=O)OC(C)(C)C)c1ccccc1 (stereo partly drawn) [DAPT, N-[N-(3,5-difluorophenacetyl)-L-alanyl]-S-phenylglycine tert-butyl ester]
- concentration at which inhibition of NICD occurred [1]: ≤ 300 nM

SMILES: COc1cc(/C=C2\CCCN([C@@H](C)c3ccc(F)cc3)C2=O)ccc1-n1cnc(C)c1 [Eisai]
- effects on Aβ38 and Aβ42 in PS1 mutant cell lines [2]: behaved like the “TorreyPines” compound

SMILES: CC(C)CC[C@H](c1ccc(Cl)cc1)N1CC[C@@H](CC(=O)O)C[C@H]1c1ccc(C(F)(F)F)cc1 [GSM-1]
- effect on Aβ peptide variants, G384A PS1 mutant ([2]; G384A PS1 mutant): effectively lowered Aβ42, Aβ40, and Aβ37
- effect on Aβ38 levels, PS1 mutants L166P and N135S ([2]; PS1 mutants L166P and N135S): increases in Aβ38 levels
- inhibition of Aβ42, PS1 mutants L166P and N135S ([2]; PS1 mutants L166P and N135S): resistant
